This sample holds only a part of the variants without activity.
B1: tRNA (parent)
chain: GUUCCGUUGGCGUAAUGGUAACGCGUCUCCCUCCUAAGGAGAAGACUGCGGGUUCGAGUCCCGUACGGAACG

Variants of: B1
Test: yeast fitness relative to wild type (ratio to wild type); higher = fitter; tRNA-Arg(CCU), competitive growth, 37 C, YPD
Outline: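 Gene amplicons from the start population and from each of six end populations were read by 100-nucleotide paired-end sequencing. Those end populations came from pooled Saccharomyces cerevisiae strains carrying tRNA-Arg(CCU) gene variants at the native locus, competed in YPD at 37°C for 24 hours. Fitness relative to wild type was worked out from changes in genotype frequencies. Genotypes needed ≥ 100 starting reads, and estimates < 0.5 were set to 0.5.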

Row | Variant | yeast fitness
1 | A15C A21G G23A C27U | ≤ 0.5
2 | A15C A21U | 0.546
3 | A15C A21U A36C C49U A69U | ≤ 0.5
4 | A15C A21U A69U | ≤ 0.5
5 | A15C A21U A70G | ≤ 0.5
6 | A15C A21U C24A C33A C61U | ≤ 0.5
7 | A15C A21U C24A C33A C66A | ≤ 0.5
8 | A15C A21U C24U A57G G67U | 0.542
9 | A15C A21U C34A | ≤ 0.5
10 | A15C A36C G38C C55U C66U | ≤ 0.5
11 | A15C A36C G39C | ≤ 0.5
12 | A15C A36G C49U | 0.533
13 | A15C A36U A57U G67A | ≤ 0.5
14 | A15C A36U G58A G67A | ≤ 0.5
15 | A15C A36U U64A | ≤ 0.5
16 | A15C A37C | 0.639
17 | A15C A37C A42U | ≤ 0.5
18 | A15C A37C C60U G67A | ≤ 0.5
19 | A15C A37C G41C C66A | 0.589
20 | A15C A37G | 0.614
21 | A15C A37G A57C A69C | 0.794
22 | A15C A37U C66U | 0.584
23 | A15C A40C | 0.609
24 | A15C A40C A70U | ≤ 0.5

Row | Variant | yeast fitness
25 | A15C A40G | 0.729
26 | A15C A40G A65G | 0.511
27 | A15C A40U G63A A65G G67A | ≤ 0.5
28 | A15C A42C | 0.646
29 | A15C A42C C55G | 0.547
30 | A15C A42C C55G A70G | 0.72
31 | A15C A42C G48A G50C | 0.587
32 | A15C A42C G48A G50C A65G | 0.561
33 | A15C A42G A43G | ≤ 0.5
34 | A15C A42G G67C | ≤ 0.5
35 | A15C A42G G67U | 0.522
36 | A15C A43G | 0.689
37 | A15C A43G C46A | 0.526
38 | A15C A43G C46A A70C | ≤ 0.5
39 | A15C A43U | 0.653
40 | A15C A45C G48A | 0.638
41 | A15C A45G C55U | ≤ 0.5
42 | A15C A45G G68A | ≤ 0.5
43 | A15C A45G U53C | ≤ 0.5
44 | A15C A45U C66A | ≤ 0.5
45 | A15C A57U C62G | ≤ 0.5
46 | A15C A65C | 0.713
47 | A15C A65U | 0.841
48 | A15C A65U G67U | ≤ 0.5

Row | Variant | yeast fitness
49 | A15C A69C | 0.672
50 | A15C A69U | 0.892
51 | A15C A70G | 0.795
52 | A15C A70U | 0.872
53 | A15C C22A A70U | ≤ 0.5
54 | A15C C22A C31A G38C | ≤ 0.5
55 | A15C C22A G25C U28A A36U U54C A57C | ≤ 0.5
56 | A15C C22G | 0.658
57 | A15C C22G A43C G50A | 0.556
58 | A15C C22G A43C G50A U59C | ≤ 0.5
59 | A15C C22G A57C G63C C66U | ≤ 0.5
60 | A15C C22G C33U U59G C62G | 0.981
61 | A15C C22G G58C C62U | ≤ 0.5
62 | A15C C22G U32C G41A | ≤ 0.5
63 | A15C C22U | 0.689
64 | A15C C22U A42U U47A | 0.511
65 | A15C C22U U26G G52A | 0.732
66 | A15C C24A C46A A57C A69U | ≤ 0.5
67 | A15C C24A U32A C55U | ≤ 0.5
68 | A15C C24A U59C C62U | ≤ 0.5
69 | A15C C24G | 0.557
70 | A15C C24G A40U G44A | ≤ 0.5
71 | A15C C24G A45G | ≤ 0.5
72 | A15C C24G A45G C55U | ≤ 0.5

Row | Variant | yeast fitness
73 | A15C C24G A45G G52A C60A | ≤ 0.5
74 | A15C C24G A45G G56A A69C | ≤ 0.5
75 | A15C C24U A42C | 0.62
76 | A15C C24U A45G G52A | ≤ 0.5
77 | A15C C24U G44A C55G | ≤ 0.5
78 | A15C C24U U28A C29G G52A | 0.501
79 | A15C C27A C33U C34A C61U | 0.509
80 | A15C C27A U32G C60G | ≤ 0.5
81 | A15C C27G C30U C46A | 0.542
82 | A15C C27G C30U C46A A70U | ≤ 0.5
83 | A15C C27G C49G | 0.551
84 | A15C C27G C61G | 0.781
85 | A15C C27G G39C U47A A69U | ≤ 0.5
86 | A15C C27U | 0.724
87 | A15C C27U A40G G52A A57U | 0.692
88 | A15C C27U G39C C49G A69C | ≤ 0.5
89 | A15C C27U G58C | 0.599
90 | A15C C29A | ≤ 0.5
91 | A15C C29A U54A | ≤ 0.5
92 | A15C C29G A40U G52A | ≤ 0.5
93 | A15C C29G G44C A45U U47A A70C | ≤ 0.5
94 | A15C C29U | 0.669
95 | A15C C29U C31U | ≤ 0.5
96 | A15C C30A A40G C49G U54A C55A A65G A70U | ≤ 0.5

Row | Variant | yeast fitness
97 | A15C C30A A42C C55U | ≤ 0.5
98 | A15C C30A A42C G56A C60G | ≤ 0.5
99 | A15C C30A A57G A69C | ≤ 0.5
100 | A15C C30A A69C | ≤ 0.5
101 | A15C C30G | 0.541
102 | A15C C30G A37C | ≤ 0.5
103 | A15C C30G C66G A69U | ≤ 0.5
104 | A15C C30U | 0.572
105 | A15C C30U A42U C49G | ≤ 0.5
106 | A15C C31A | 0.561
107 | A15C C31G A40U G51A | ≤ 0.5
108 | A15C C31G C33G | ≤ 0.5
109 | A15C C31G C33G C55U C61U | 0.504
110 | A15C C31G C49U | 0.638
111 | A15C C31G C49U U64C G67A | ≤ 0.5
112 | A15C C31G C55A | 0.608
113 | A15C C31G U32A C33U C34G | ≤ 0.5
114 | A15C C31U | 0.742
115 | A15C C31U A45U G51C | ≤ 0.5
116 | A15C C31U C55G | ≤ 0.5
117 | A15C C33A C34U A36C | 0.604
118 | A15C C33G | 0.505
119 | A15C C33G C60U C62U | ≤ 0.5
120 | A15C C33G G38C C62A | 0.551

Row | Variant | yeast fitness
121 | A15C C33U | 0.572
122 | A15C C33U C61G | ≤ 0.5
123 | A15C C34A C46U | 0.614
124 | A15C C34G | 0.59
125 | A15C C34G C46A C61U C66G | ≤ 0.5
126 | A15C C34G C49G C66G G68C | 0.612
127 | A15C C34G C49G U54C C66G G68C | ≤ 0.5
128 | A15C C34U A36G C55A | ≤ 0.5
129 | A15C C34U A57C | 0.603
130 | A15C C34U C55A | ≤ 0.5
131 | A15C C46A G56C A70G | ≤ 0.5
132 | A15C C46G A65G C66U | ≤ 0.5
133 | A15C C46G G50C C61A | 0.636
134 | A15C C46U C49U G50A | ≤ 0.5
135 | A15C C46U C60U | 0.58
136 | A15C C46U C61U G67A | ≤ 0.5
137 | A15C C46U C66A | 0.55
138 | A15C C49A | 0.637
139 | A15C C49A G68C | ≤ 0.5
140 | A15C C49U A69G | ≤ 0.5
141 | A15C C49U U54C C55G | 0.64
142 | A15C C55A A65C | ≤ 0.5
143 | A15C C55G A57C | ≤ 0.5
144 | A15C C60A C62U | ≤ 0.5

Row | Variant | yeast fitness
145 | A15C C60G | 0.612
146 | A15C C60U A69G | ≤ 0.5
147 | A15C C61A | 0.761
148 | A15C C61U | 0.713
149 | A15C C66G | 0.618
150 | A15C G17A | 0.707
151 | A15C G17A A65G | 0.576
152 | A15C G17A C55G | ≤ 0.5
153 | A15C G17A G38C U59C | 0.569
154 | A15C G17A G68A | ≤ 0.5
155 | A15C G17A U28A A65U | 0.752
156 | A15C G17A U35A | ≤ 0.5
157 | A15C G17C A45U | ≤ 0.5
158 | A15C G17C C22G C24A C31A G67C | 0.752
159 | A15C G17C C31A U32C G44C | ≤ 0.5
160 | A15C G17U C46U | 0.633
161 | A15C G17U U19A C31U C34A | ≤ 0.5
162 | A15C G18A C24G | ≤ 0.5
163 | A15C G18A U19G | ≤ 0.5
164 | A15C G18A U35C | ≤ 0.5
165 | A15C G18C A40U | ≤ 0.5
166 | A15C G18C A42C | ≤ 0.5
167 | A15C G18C A42C G51C A65C | ≤ 0.5
